Screening data: PubChem, several laboratories
A selection: hits, their analogues and other compounds. The true share with any hit is near 1.9%.
VIM-2 inhibitor: inhibitors of Pseudomonas aeruginosa VIM-2 metallo-beta-lactamase. purified VIM-2, nitrocefin hydrolysis, epi-absorbance fluorescence. inhibition, % at 5.6 µM. 290,000 tested, 0.89% active. AID 1527;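 active means inhibition above the mean of all tested compounds plus 3 SD, cutoff set per screening run, cut at about 7.5% in these data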;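 further: red hydrolysis product quenches plate fluorescence so inhibitors raise well fluorescence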
HCV core dimer: blocks dimerization of HCV core protein | TR-FRET GST/Flag-core106 dimerization, 1536-well | AID 1899 | 300,000 tested, 0.33% active | inhibition, % at 5 µM;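 active means inhibition above the mean of all tested compounds plus 3 SD, set per screening campaign, cut at about 45% in these data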
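System: GST-tagged and Flag-tagged HCV core protein residues 1-106 / Input: core106 proteins, GST 13.5 nM and Flag 17 nM / Buffer or medium: KF-containing HEPES buffer, pH 7.45, DTT, CHAPS, BSA / Probe or stimulus: Eu-anti-GST and XL665-anti-Flag labelled anti-tag antibodies / Schedule: 4 h, 22.5 °C incubation / Technique: TR-FRET 671 and 617 nm emission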
IMP-1 inh: inhibitors of Pseudomonas aeruginosa IMP-1 metallo-beta-lactamase. purified IMP-1, nitrocefin hydrolysis, epi-absorbance fluorescence. inhibition, % at 5.6 µM. 290,000 tested, 0.45% active. AID 1556;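 active means inhibition above the mean plus 3 SD of all compounds in the same screening run, cut at about 4.5% in these data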
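Test system: recombinant IMP-1 enzyme, purified / Medium: HEPES buffer pH 7.1 with ZnSO4 and Brij 35 / Doses: single dose, 5.6 µM / Times: 25 °C, 15 min preincubation, 25 min reaction / Detection: Epi-absorbance via hydrolysed-nitrocefin quenching of white-plate fluorescence, 480/530 nm, EDTA stop / Evaluation: percent inhibition from optical density relative to buffer-blank wells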
NadD block: blocks S. aureus nicotinate mononucleotide adenylyltransferase; inhibition, % at 20 µM; purified NadD enzyme, colorimetric absorbance read-out; 360,000 tested, 0.78% active; in the data active means inhibition above about 26%
NadD conf: NadD (S. aureus) inhibition, single concentration confirmation | shares compounds with NadD block | inhibition, % at 20 µM | purified S. aureus NadD, colorimetric enzyme assay | 2,000 tested, 13% active; in the data active means inhibition mostly above about 42%, no sharp cut-off; inactive means mostly below about 42%
Of the large screens only hits and unclear results are named; the others gave an inactive call (follow-up assays come after a bar, where shown); ! = a repeat was not active.

Cc1onc(-c2ccccc2)c1C(=O)NC(=S)Nc1sc2c(c1C#N)CCC(C)C2 (stereo not drawn)	NadD block 36 | NadD conf inactive
O=C(OCCN1C(=O)c2cccc3c(N4CCOCC4)ccc(c23)C1=O)c1cc(Cl)cc(Cl)c1	none (no result: HCV core dimer, NadD block)
O=C(COc1ccc(-c2ccccc2)cc1)N/N=C/c1cc(O)ccc1Br	NadD block 31 | NadD conf inactive
CCn1nc(C(=O)NNC(=O)c2ccccc2)c2ccccc2c1=O	none (no result: VIM-2 inhibitor, HCV core dimer, IMP-1 inh)
N#Cc1cccnc1N1CCN(C(=O)c2cccc3c2C(=O)c2ccc(-c4ccc(F)cc4OCc4ccccc4)cc2S3(=O)=O)CC1	NadD block 31.4 (no result: VIM-2 inhibitor, HCV core dimer, IMP-1 inh) | NadD conf inactive
Cc1ccc(S(=O)(=O)N2CCN(c3ncnc4scc(-c5ccc(F)cc5)c34)CC2)cc1	NadD block 37 (no result: VIM-2 inhibitor, IMP-1 inh) | NadD conf inactive
Fc1ccc(-c2nc3ccc(Br)cn3c2Cc2ccccc2C(F)(F)F)cc1	none (no result: VIM-2 inhibitor, HCV core dimer, IMP-1 inh)
CCN(CC)CCNC(=O)c1ccc(NC(=O)C2CC(=O)N(c3ccc4c(c3)OCCO4)C2)cc1 (stereo not drawn)	none (no result: VIM-2 inhibitor, IMP-1 inh)
Cc1ccc(S(=O)(=O)N2[C@@H](c3ccc(C(C)(C)C)cc3)C(C(=O)O)=CC[C@H]2c2ccc(C(C)C)cc2)cc1	NadD block 51 (no result: VIM-2 inhibitor, HCV core dimer, IMP-1 inh) | NadD conf inactive
Cc1cccc(N2CCN(c3ccc4cc(S(=O)(=O)N5CCCCC5)ccc4n3)CC2)c1C	NadD block 29 | NadD conf inactive
CN(C)C(=O)OCC1COc2ccccc2O1 (stereo not drawn)	none
Fc1cc(F)c(F)c(SCCc2ccncc2)c1F	NadD block 24.7 | NadD conf inactive
O=c1[nH]c(Cn2nnc(-c3ccccc3)n2)nc2scc(-c3ccccc3)c12	NadD block 30 | NadD conf inactive
Cc1cccc(Nc2n[nH]c(=S)s2)c1C	NadD block 32 | NadD conf inactive
CC1CCCCC1NC(=O)CCNS(=O)(=O)c1cc(Br)cnc1N (stereo not drawn)	none
CC1=C(C(=O)N2CCOCC2)CC(CC(=O)NC2CCCC2)C(=O)N1Cc1ccccc1 (stereo not drawn)	none (no result: VIM-2 inhibitor, HCV core dimer, IMP-1 inh)
O=C(Nc1ccc(S(=O)(=O)Nc2nccs2)cc1)/C(=C/c1ccccc1Cl)NC(=O)c1ccccc1	NadD block 39 | NadD conf 56
CC(C)OCCCn1c(=N)c(C(N)=S)cc2c(=O)n3ccccc3nc21	NadD block 26 | NadD conf inactive
Cc1ccc(NS(=O)(=O)c2cc([N+](=O)[O-])ccc2NNC(=S)Nc2cc(C)ccc2C)c(C)c1	NadD block 46.5 | NadD conf inactive
COc1ccc2c(c1)N(C)/C(=C1/SC(=NCc3ccccc3)N(c3ccccc3)C1=O)S2	NadD block 30.6 | NadD conf inactive
O=C(Nc1nc2ccccc2n1Cc1ccccc1)c1ccc(COc2ccccc2[N+](=O)[O-])o1	none
N=c1c2ccccc2nnn1-c1ccc(C(F)(F)F)cc1	none
CCOc1ccc(NC(=O)c2ccc(NC(=O)CSc3nc4ccccc4c(=O)[nH]3)cc2)cc1	NadD block 43.0 | NadD conf inactive
CCOC(=O)C1=C(C)N=c2sc(=Cc3cc(Cl)c(OCC(=O)O)c(OC)c3)c(=O)n2C1c1ccccc1Cl (stereo not drawn)	NadD block 30.3 (no result: VIM-2 inhibitor, HCV core dimer, IMP-1 inh) | NadD conf inactive
O=C(NCc1ccc(Cl)cc1)N1CCN(S(=O)(=O)c2ccccc2)CC1	none
Cc1nc2ccc(NC(=O)c3ccc(Cl)c(NC(=O)c4cccs4)c3)cc2s1	HCV core dimer 48.4, NadD block 28.1 | NadD conf inactive
COc1ccc(C2CC(c3ccccc3)=NN2C(=O)COC(=O)/C=C/c2ccc(O)c(OC)c2)cc1 (stereo not drawn)	NadD block 46.0 | NadD conf inactive
Cc1ccc(S(=O)(=O)N2CCN(c3ncnc4scc(-c5ccccc5)c34)CC2)cc1	none (no result: VIM-2 inhibitor, HCV core dimer, IMP-1 inh)
C=CCn1c2ccccc2c2nnc(SCC(=O)O)nc21	none
CCCCS(=O)(=O)N1CCC(C(=O)Oc2ccc(Cl)cc2)CC1	none
O=C1CN(C(=O)COC(=O)CCS(=O)(=O)c2ccccc2Cl)c2ccccc2N1	none (no result: VIM-2 inhibitor, HCV core dimer, IMP-1 inh)
CCCCOC(=O)c1c(C)oc2ccc(NS(=O)(=O)c3ccc4c5c(cccc35)C(=O)N4)cc12	NadD block 32.0 | NadD conf inactive
O=[N+]([O-])c1cc(C(F)(F)F)cc([N+](=O)[O-])c1NCCN1CCNCC1	none
CC(=O)Nc1cc(-c2cccc(F)c2)cn2c(-c3ccc(F)c(Cl)c3)cnc12	none (no result: VIM-2 inhibitor, HCV core dimer, IMP-1 inh)
Cc1nc2c(C)cccn2c1/C(O)=C1\C(=O)C(=O)N(CCN(C)C)C1c1cccs1 (stereo not drawn)	none (no result: VIM-2 inhibitor, HCV core dimer, IMP-1 inh)
CNc1ccc(Br)cc(C(=O)/C=C/c2ccc(OC)cc2)c1=O	none
CCCC1CCc2[nH]nc(C(=O)NN)c2C1 (stereo not drawn)	none (no result: VIM-2 inhibitor, IMP-1 inh)
O=C1NC(=O)c2c(Br)c(Br)c(Br)c(Br)c21	NadD block 30 (no result: VIM-2 inhibitor, HCV core dimer, IMP-1 inh) | NadD conf inactive
CC[C@H](C)[C@@H]1NC(=O)c2cc([N+](=O)[O-])cc(I)c2NCC[C@@H](C(N)=O)NC(=O)[C@H](CCCN=C(N)N)NC1=O	none (no result: NadD block)
Cc1ccc(C)c(N2CCN(c3ccc4cc(S(=O)(=O)N5CCCCC5)ccc4n3)CC2)c1	NadD block 32 | NadD conf inactive
Cc1cc(NC(=O)CN(C)S(=O)(=O)c2cccc(Cl)c2)no1	none
Cc1cccc(N(C(=O)Cn2nnc3ccccc32)C(C(=O)NCc2ccco2)c2ccncc2)c1 (stereo not drawn)	none
COc1ccc(/C(C)=N/NC(=O)c2nnn(-c3nonc3N)c2-c2cccs2)cc1	none
Cc1cc(NCCN2CCOCC2)n2nc(C)c(-c3ccccc3)c2n1	none
COc1cc(OC)cc(C(=O)Nc2ccc(Cn3ccnc3)cc2)c1	none
COc1ccc([N+](=O)[O-])cc1NC(=O)CC1SC(=Nc2cccc(C)c2C)N(/N=C/c2cccc(OC)c2OC)C1=O (stereo not drawn)	NadD block 35.1! | NadD conf inactive
COc1cc(NS(=O)(=O)c2ccc(NC(=O)/C(=C/c3ccccc3Cl)NC(=O)c3ccccc3)cc2)nc(OC)n1	NadD block 33 | NadD conf 49
COc1ccc(N(C(=O)Cn2nnc(-c3ccc(C)o3)n2)C(C(=O)NC2CCCC2)c2ccncc2)cc1 (stereo not drawn)	none
O=c1[nH]c2ccc(Cl)cc2c(-c2ccccc2)c1SC(=S)N1CCCCC1	NadD block 37.1 | NadD conf inactive
Cc1ccc(C)c(S(=O)(=O)N2CCC(c3nc4c(nnn4Cc4ccc5c(c4)OCCO5)c(=O)[nH]3)CC2)c1	NadD block 45.5 | NadD conf inactive
CCn1ccnc1CN(C)C(=O)c1cc(COc2ccc(OC)c3ccccc23)on1	none
Cc1[nH][nH]c(=O)c1C(c1c(C)[nH][nH]c1=O)c1cn(Cc2cccc3ccccc23)c2ccccc12	NadD block 46 | NadD conf 67
CCOc1ccc(N2C(=O)C3Sc4[nH]c(=O)sc4C(/C=C/c4ccccc4)C3C2=O)cc1 (stereo not drawn)	IMP-1 inh 8.0, NadD block 32.0 | NadD conf inactive
